Results published in ChEMBL document CHEMBL1817572, “New, potent, selective, and short-acting peptidic V1a receptor agonists” (J Med Chem, 2011).
pEC50: −log10 of the molar value. Bridge positions count the residues as written; N and C are the ends. Square brackets hold non-standard residues; d marks the D form. Peptide text beside a SMILES is read from it. * marks the point of attachment. Orn(Pr) = CCCNCCC[C@H](N)C(=O)O; NH(3-hydroxypropyl) = OCCCN*; NHCH(CH2OH)2 = OCC(CO)N*; Orn = NCCC[C@H](N)C(=O)O; Dab = NCC[C@H](N)C(=O)O

How the values were obtained:
Rattus norvegicus [1] = experiment: Vasoconstriction in Wistar rat assessed as decay in vasopressive duration of action at 0.3 nmol/kg, iv bolus measured over 10 sec interval; format: functional; parameters: unit not given here
[2] = target: Vasopressin V1a/V2 (Homo sapiens) (UniProt P30518+P37288); experiment: Selectivity ratio of EC50 for human vasopressin V2 receptor to EC50 for human vasopressin V1a receptor
Vasopressin V1a receptor [3] = target: T1, Vasopressin V1a receptor (Homo sapiens, UniProt P37288); experiment: Agonist activity at recombinant human vasopressin V1a receptor expressed in HEK293 cells by luciferase reporter gene assay; format: functional, cell-based; conditions: read-out: EC50
Target sequence in this assay (P37288 whole entry): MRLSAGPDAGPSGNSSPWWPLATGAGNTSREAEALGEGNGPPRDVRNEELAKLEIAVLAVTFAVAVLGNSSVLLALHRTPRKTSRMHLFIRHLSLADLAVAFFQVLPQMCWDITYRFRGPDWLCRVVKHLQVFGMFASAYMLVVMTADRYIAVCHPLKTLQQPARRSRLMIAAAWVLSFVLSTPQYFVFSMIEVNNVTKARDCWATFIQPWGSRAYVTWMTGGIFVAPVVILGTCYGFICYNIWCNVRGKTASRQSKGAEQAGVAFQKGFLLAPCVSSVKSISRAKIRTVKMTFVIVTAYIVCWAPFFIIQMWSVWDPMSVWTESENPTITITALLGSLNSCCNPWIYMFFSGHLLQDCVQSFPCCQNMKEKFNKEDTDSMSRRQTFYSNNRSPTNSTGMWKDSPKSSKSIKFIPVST

Vasopressin V1b receptor = target: T2, Vasopressin V1b receptor (Homo sapiens, UniProt P47901); experiment: Agonist activity at recombinant human vasopressin V1b receptor expressed in Flp-In-293 cells by luciferase reporter gene assay; format: functional, cell-based; conditions: for pEC50: read-out: EC50
T2 sequence (P47901 whole entry): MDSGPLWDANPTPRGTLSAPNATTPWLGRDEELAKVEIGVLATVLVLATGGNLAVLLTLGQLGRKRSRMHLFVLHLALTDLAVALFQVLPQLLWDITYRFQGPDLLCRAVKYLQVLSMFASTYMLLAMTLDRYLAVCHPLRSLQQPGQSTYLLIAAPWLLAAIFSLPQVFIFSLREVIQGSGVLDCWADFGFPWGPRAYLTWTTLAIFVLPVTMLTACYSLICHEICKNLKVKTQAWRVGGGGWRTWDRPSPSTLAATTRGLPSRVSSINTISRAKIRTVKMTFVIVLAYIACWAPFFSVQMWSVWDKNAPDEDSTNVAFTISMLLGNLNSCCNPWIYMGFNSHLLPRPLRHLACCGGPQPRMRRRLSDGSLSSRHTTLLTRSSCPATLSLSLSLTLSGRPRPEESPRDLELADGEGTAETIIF
Outline: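 Reporter gene assays in HEK293 cells transiently cotransfected with V1a (human or rat) or human V2 receptor vector plus NFAT-luciferase (V1a) or CRE-luciferase (V2) reporter; V1b in Flp-In-293 stably expressing receptor, OT in CHO-K1 stably expressing receptor, both transiently transfected with NFAT-luciferase. Two days post-transfection, peptides added for 5 h at 37 °C, lysis with luciferin, luminescence read.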

Vasopressin V2 receptor [4] = target: T3, Vasopressin V2 receptor (Homo sapiens, UniProt P30518); experiment: Agonist activity at recombinant human vasopressin V2 receptor expressed in HEK293 cells by luciferase reporter gene assay; format: functional, cell-based; conditions: for pEC50: read-out: EC50; for EC50: read-out: pEC50 (converted)
Oxytocin receptor = target: T4, Oxytocin receptor (Homo sapiens, UniProt P30559); experiment: Agonist activity at human OT receptor expressed in CHO-K1 cells by luciferase reporter gene assay; format: functional, cell-based; conditions: for pEC50: read-out: EC50; for EC50: read-out: pEC50 (converted)
T4 sequence (P30559 whole entry): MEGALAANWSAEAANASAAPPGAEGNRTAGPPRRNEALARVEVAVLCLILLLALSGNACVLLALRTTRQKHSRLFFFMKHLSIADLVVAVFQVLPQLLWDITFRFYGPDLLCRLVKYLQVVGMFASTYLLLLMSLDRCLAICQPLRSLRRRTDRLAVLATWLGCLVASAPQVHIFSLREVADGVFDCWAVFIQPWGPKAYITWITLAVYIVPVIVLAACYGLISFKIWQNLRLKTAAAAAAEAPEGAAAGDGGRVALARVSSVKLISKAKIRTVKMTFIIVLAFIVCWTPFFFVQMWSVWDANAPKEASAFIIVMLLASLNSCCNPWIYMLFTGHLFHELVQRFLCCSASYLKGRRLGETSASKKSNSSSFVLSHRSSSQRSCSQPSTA

Homo sapiens [5] = organism: Homo sapiens; experiment: Selectivity ratio of EC50 for human vasopressin V1b receptor to EC50 for human vasopressin V1a receptor
Homo sapiens [6] = organism: Homo sapiens; experiment: Selectivity ratio of EC50 for human oxytocin receptor to EC50 for human vasopressin V1a receptor
Vasopressin V1a receptor [7] = target: Vasopressin V1a receptor (Rattus norvegicus, UniProt P30560); experiment: Agonist activity at recombinant rat vasopressin V1a receptor expressed in HEK293 cells by luciferase reporter gene assay; format: functional, cell-based; conditions: read-out: EC50
Vasopressin V2 receptor [8] = target: T3, Vasopressin V2 receptor; experiment: Partial agonist activity at recombinant human vasopressin V2 receptor expressed in HEK293 cells by luciferase reporter gene assay; format: functional, cell-based
Outline: (§1)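 Same luciferase reporter systems (OT in stable CHO-K1, V1b in stable Flp-In-293, each with transient NFAT-luciferase; V1a in HEK293 with NFAT-luciferase, V2 in HEK293 with CRE-luciferase). Peptides added for 5 h at 37 °C two days post-transfection, luminescence read. Partial agonism means efficacy <70%.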

[9] = target: T5, Oxytocin receptor (Homo sapiens) (UniProt P30559); experiment: Partial agonist activity at human OT receptor expressed in CHO-K1 cells by luciferase reporter gene assay; format: functional, cell-based; outline: as §1
T5 sequence (whole entry): T4 sequence (P30559 whole entry)

Rattus norvegicus [10] = experiment: Vasoconstriction in Wistar rat assessed as assessed as decay in vasopressive duration of action at 2 nmol/kg, iv bolus measured over 10 sec interval; format: functional
Outline: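 Fasted male Wistar rats (206–340 g) under isoflurane, then thiobutabarbital 150 mg/kg ip, ventilated, 37–38 °C, with carotid pressure and jugular dosing. Dibenamine 1.8 mg/rat iv pretreatment. Sequence: iv boluses (0.5 mL/kg) of heparinized vehicle, then two reference doses of 0.1 nmol/kg, then two test doses; one matches the reference diastolic pressure rise. Relative duration = reference decay rate / test decay rate; mean ± SEM.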

Vasopressin V1a receptor [11] = target: T1, Vasopressin V1a receptor; experiment: Partial agonist activity at recombinant human vasopressin V1a receptor expressed in HEK293 cells by luciferase reporter gene assay; format: functional, cell-based; outline: as §1
Target sequence in this assay (P37288 whole entry, looked up): as the sequence (P37288 whole entry) above

[12] = target: T6, Vasopressin V1b receptor (Homo sapiens) (UniProt P47901); experiment: Partial agonist activity at recombinant human vasopressin V1b receptor expressed in Flp-In-293 cells by luciferase reporter gene assay; format: functional, cell-based; outline: as §1
T6 sequence (whole entry): T2 sequence (P47901 whole entry)

Vasopressin V1a/V2 (Homo sapiens), sequence (P30518 whole entry, looked up): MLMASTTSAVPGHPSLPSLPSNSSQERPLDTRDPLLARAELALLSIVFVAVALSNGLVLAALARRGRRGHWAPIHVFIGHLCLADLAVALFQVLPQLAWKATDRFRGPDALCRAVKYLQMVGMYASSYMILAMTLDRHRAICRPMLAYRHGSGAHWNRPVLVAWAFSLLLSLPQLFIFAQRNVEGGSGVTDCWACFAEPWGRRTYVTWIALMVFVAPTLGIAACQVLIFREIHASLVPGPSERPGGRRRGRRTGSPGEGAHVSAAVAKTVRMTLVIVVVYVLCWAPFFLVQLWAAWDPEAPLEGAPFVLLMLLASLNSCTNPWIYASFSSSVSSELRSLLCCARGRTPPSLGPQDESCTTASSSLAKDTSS
Vasopressin V1a/V2 (Homo sapiens), sequence (P37288 whole entry, looked up): as the sequence (P37288 whole entry) above
T3 sequence (P30518 whole entry): as the sequence (P30518 whole entry, looked up) above
Vasopressin V1a receptor (Rattus norvegicus, UniProt P30560), sequence (P30560 whole entry): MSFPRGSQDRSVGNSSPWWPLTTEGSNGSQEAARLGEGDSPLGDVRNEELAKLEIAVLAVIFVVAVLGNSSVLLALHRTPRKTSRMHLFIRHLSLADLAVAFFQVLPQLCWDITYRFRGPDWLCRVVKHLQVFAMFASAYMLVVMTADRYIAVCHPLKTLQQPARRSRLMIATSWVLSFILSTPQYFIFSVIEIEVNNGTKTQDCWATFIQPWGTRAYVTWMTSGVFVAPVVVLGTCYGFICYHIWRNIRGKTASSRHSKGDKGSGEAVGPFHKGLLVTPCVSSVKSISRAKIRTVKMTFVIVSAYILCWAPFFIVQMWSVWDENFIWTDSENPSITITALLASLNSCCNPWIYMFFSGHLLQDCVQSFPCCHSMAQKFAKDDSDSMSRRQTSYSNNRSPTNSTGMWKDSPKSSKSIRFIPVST

Compound: CC[C@H](C)[C@@H]1NC(=O)[C@H](Cc2ccccc2)NC(=O)[C@@H](N)CSSC[C@@H](C(=O)N2CCC[C@H]2C(=O)N[C@@H](CCCNC(C)C)C(=O)NCC(N)=O)NC(=O)[C@H](CC(N)=O)NC(=O)[C@H](CCCC(N)=O)NC1=O [SELEPRESSIN]
- Time (Rattus norvegicus [1]): 1.4
- Ratio EC50 [2]: 1100
- pEC50 (Vasopressin V1a receptor [3]): 8.62
- pEC50 (Vasopressin V1b receptor): 6.47
- pEC50 (Vasopressin V2 receptor [4]): 5.57
- pEC50 (Oxytocin receptor): 5.96
- EC50 (Oxytocin receptor): 1.1 µM
- Ratio EC50 (Homo sapiens [5]): 140
- Ratio EC50 (Homo sapiens [6]): 450
- pEC50 (Vasopressin V1a receptor [7]): 9.26
- Efficacy (Vasopressin V2 receptor [8]): < 70%
- Efficacy [9]: < 70%

Compound: CC[C@H](C)[C@@H]1NC(=O)[C@H](Cc2ccccc2)NC(=O)[C@@H](N)CSSC[C@@H](C(=O)N2CCC[C@H]2C(=O)N[C@@H](CCCN)C(=O)NCC(N)=O)NC(=O)[C@H](CC(N)=O)NC(=O)[C@H](CC(=O)NCCCO)NC1=O (H-CFID(NH(3-hydroxypropyl))NCP[Orn]G-NH2; disulfide 1-6)
- Ratio EC50 [2]: > 4700
- pEC50 (Vasopressin V1a receptor [3]): 8.68
- pEC50 (Vasopressin V1b receptor): 7.72
- pEC50 (Vasopressin V2 receptor [4]; hek293): < 5.00
- EC50 (Vasopressin V2 receptor [4]): > 10 µM
- pEC50 (Oxytocin receptor; cho-k1): < 5.00
- EC50 (Oxytocin receptor): > 10 µM
- Ratio EC50 (Homo sapiens [5]): 9
- Ratio EC50 (Homo sapiens [6]): > 4700
- pEC50 (Vasopressin V1a receptor [7]): 8.57
- Time (Rattus norvegicus [10]): 1.7 unitless ratio

Compound: CC[C@H](C)[C@@H]1NC(=O)[C@H](Cc2cnc[nH]2)NC(=O)[C@@H](N)CSSC[C@@H](C(=O)N2CCC[C@H]2C(=O)N[C@@H](CCN)C(=O)NCC(N)=O)NC(=O)[C@H](CC(N)=O)NC(=O)[C@H](CCC(N)=O)NC1=O (H-CHIQNCP[Dab]G-NH2; disulfide 1-6)
- Ratio EC50 [2]: > 19
- pEC50 (Vasopressin V1a receptor [3]): 6.29
- pEC50 (Vasopressin V1b receptor; flp-in-293): < 5.00
- EC50 (Vasopressin V1b receptor; read-out: pEC50 (converted)): > 10 µM
- pEC50 (Vasopressin V2 receptor [4]; hek293): < 5.00
- EC50 (Vasopressin V2 receptor [4]): > 10 µM
- pEC50 (Oxytocin receptor; cho-k1): < 5.00
- EC50 (Oxytocin receptor): > 10 µM
- Ratio EC50 (Homo sapiens [5]): > 19
- Ratio EC50 (Homo sapiens [6]): > 19
- Efficacy (Vasopressin V1a receptor [11]): < 70%

Compound: CC[C@H](C)[C@@H]1NC(=O)[C@H](Cc2ccccc2)NC(=O)[C@@H](N)CSSC[C@@H](C(=O)N2CCC[C@H]2C(=O)N[C@@H](CCCN)C(=O)NCC(N)=O)NC(=O)[C@H](CC(N)=O)NC(=O)[C@H](CC(=O)NC(CO)CO)NC1=O (H-CFID(NHCH(CH2OH)2)NCP[Orn]G-NH2; disulfide 1-6)
- Ratio EC50 [2]: > 620
- pEC50 (Vasopressin V1a receptor [3]): 7.80
- pEC50 (Vasopressin V1b receptor): 7.21
- pEC50 (Vasopressin V2 receptor [4]; hek293): < 5.00
- EC50 (Vasopressin V2 receptor [4]): > 10 µM
- pEC50 (Oxytocin receptor; cho-k1): < 5.00
- EC50 (Oxytocin receptor): > 10 µM
- Ratio EC50 (Homo sapiens [5]): 3.8
- Ratio EC50 (Homo sapiens [6]): > 620
- Efficacy (Vasopressin V1a receptor [11]): < 70%
- Efficacy [12]: < 70%

Compound: CCCNCCC[C@H](NC(=O)[C@@H]1CCCN1C(=O)[C@@H]1CSSC[C@H](N)C(=O)N[C@@H](Cc2ccccc2)C(=O)N[C@@H]([C@@H](C)CC)C(=O)N[C@@H](CC(N)=O)C(=O)N[C@@H](CC(N)=O)C(=O)N1)C(=O)NCC(N)=O (H-CFINNCP[Orn(Pr)]G-NH2; disulfide 1-6)
- Ratio EC50 [2]: > 6600
- pEC50 (Vasopressin V1a receptor [3]): 8.82
- pEC50 (Vasopressin V1b receptor): 7.51
- pEC50 (Vasopressin V2 receptor [4]; hek293): < 5.00
- EC50 (Vasopressin V2 receptor [4]): > 10 µM
- pEC50 (Oxytocin receptor; cho-k1): < 5.00
- EC50 (Oxytocin receptor): > 10 µM
- Ratio EC50 (Homo sapiens [5]): 20
- Ratio EC50 (Homo sapiens [6]): > 6600
- Efficacy [12]: < 70%
